# Measurements from different studies.
# Protocols differ between the studies behind these lines.
# PIK3CG: Phosphatidylinositol 4,5-bisphosphate 3-kinase catalytic subunit gamma isoform (PIK3CG, Homo sapiens, UniProt P48736)
# ADRA2B: Alpha-2B adrenergic receptor (ADRA2B, Homo sapiens, UniProt P18089)
SMILES,target,read-out,action,technique,pH,endpoint,value
O=C1Nc2ccccc2/C1=N\c1ccc(Cl)cc1,PIK3CG,enzyme activity,inhibitor,ADP detection,,IC50,34.4 nM
CCN1/C(=C/C(C)=O)Sc2ccc(F)cc21,ADRA2B,ligand displacement,,radioligand,,Ki,987 nM
COc1cc(-c2noc(C3CNc4cnn(C)c4C3)n2)cc(Cl)c1OC (stereo not drawn),"FBXW7 (Homo sapiens, UniProt Q969H0)",binding,,SPR,,Kd,> 87000 nM
Cc1cc(Oc2ncccc2CN2CCN(c3ccccc3C)CC2)ccc1-c1c(C)c(=O)[nH]c(=O)n1C,ADRA2B,ligand displacement,,radioligand,,Ki,28.4 nM
Nc1ncnc2c1ncn2C1CCCC1,"Inositol-tetrakisphosphate 1-kinase (Homo sapiens, UniProt Q13572)",binding,,ITC,pH 7.2,Kd,52 nM
N#Cc1ccc2c(CN3CCOCC3)cc(-c3ccc([C@@H]4CCC(=O)N4)cc3)nc2c1,"Advanced glycosylation end product-specific receptor (AGER, Homo sapiens, UniProt Q15109)",binding,,fluorescence,,Kd,1 nM
Cc1ccc(CN2C(=O)C(=Nc3cccc(C)c3)c3ccccc32)cc1,PIK3CG,enzyme activity,inhibitor,ADP detection,,IC50,0.98 nM
Cc1cc(Oc2ncccc2CN2CCN(c3ccccn3)CC2)ccc1-c1c(C)c(=O)[nH]c(=O)n1C,ADRA2B,ligand displacement,,radioligand,,Ki,267 nM
CCC(C(=O)N1C(=O)C(=Nc2ccc(Cl)cc2Br)c2ccccc21)c1ccccc1 (stereo not drawn),PIK3CG,enzyme activity,inhibitor,ADP detection,,IC50,28.3 nM
NC(=O)C1=CN([C@@H]2O[C@H](COP(=O)(O)OP(=O)(O)OC[C@H]3O[C@@H](n4cnc5c(N)ncnc54)[C@H](OP(=O)(O)O)[C@@H]3O)[C@@H](O)[C@H]2O)C=CC1,"MECR (Homo sapiens, UniProt Q9BV79)",binding,,ITC,,Kd,956 nM
Cc1cc(Oc2ncccc2CN2CCN(c3ccccc3Br)CC2)ccc1-c1c(C)c(=O)[nH]c(=O)n1C,ADRA2B,ligand displacement,,radioligand,,Ki,49.6 nM
CC(C)C[C@H](NC(=O)[C@H](CC(C)C)NC(=O)[C@H](Cc1c[nH]c2ccccc12)NC(=O)[C@H](CCC(N)=O)NC(=O)[C@@H](NC(=O)[C@H](Cc1ccccc1)NC(=O)[C@H](CC(=O)O)NC(=O)[C@H](CCC(N)=O)NC(=O)[C@H](C)NC(=O)[C@H](C)NC(=O)[C@H](CCCNC(=N)N)NC(=O)[C@H](CCC(=O)O)NC(=O)[C@H](CC(=O)O)NC(=O)[C@H](CC(C)C)NC(=O)[C@H](Cc1ccc(O)cc1)NC(=O)[C@H](CCCCN)NC(=O)[C@H](CO)NC(=O)[C@H](Cc1ccc(O)cc1)NC(=O)[C@H](CC(=O)O)NC(=O)[C@H](CO)NC(=O)[C@@H](NC(=O)[C@H](Cc1ccccc1)NC(=O)[C@@H](NC(=O)CNC(=O)[C@H](CCC(N)=O)NC(=O)C(C)(C)NC(=O)[C@@H](N)Cc1c[nH]cn1)[C@@H](C)O)[C@@H](C)O)C(C)C)C(=O)N[C@@H](CC(=O)O)C(=O)NCC(=O)NCC(=O)N1CCC[C@H]1C(=O)N[C@@H](CO)C(=O)N[C@@H](CC(C)C)C(=O)N[C@@H](CCCNC(=N)N)C(=O)N[C@@H](Cc1c[nH]cn1)C(=O)N[C@@H](Cc1ccc(O)cc1)C(=O)N[C@@H](CC(C)C)C(=O)N[C@@H](CC(N)=O)C(=O)N[C@@H](CC(C)C)C(=O)N[C@H](C(=O)N[C@H](C(=O)N[C@@H](CCCNC(=N)N)C(=O)N[C@@H](CCC(N)=O)C(=O)N[C@@H](CCCNC(=N)N)C(=O)N[C@@H](Cc1ccc(O)cc1)C(N)=O)[C@@H](C)O)C(C)C,"Neuropeptide Y receptor type 2 (NPY2R, Homo sapiens, UniProt P49146)",reporter gene,agonist,luciferase,,EC50,0.4 nM
